Data reported in ChEMBL document CHEMBL4184106, “Discovering alkylamide derivatives of bexarotene as new therapeutic agents against triple-negative breast cancer” (Bioorg Med Chem Lett, 2018).
Activity calls are given as the source filed them. The calls are words filed in the database; no cut-off is given here.

Experiments:
MCF7 [1] = assay: Inhibition of mammosphere formation in human MCF7 cells assessed as ratio of Sox2 to beta actin level at 5 uM by Western blot analysis (Rvb= 1); format: functional
Procedure, shortened: (§1)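 Post-treatment cell lysates were probed by Western blot for CSC markers, with β-actin as the loading control. Band densitometry was normalized to DMSO-treated samples.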

BT-549 [2] = assay: Effect on beta-catenin translocation in cytosolic fraction of human BT549 cells assessed as ratio of beta-catenin to beta-actin level at 5 uM by Western blot analysis (reference value: 1); format: functional
MDA-MB-231 [3] = assay: Effect on beta-catenin translocation in nuclear fraction of human MDA-MB-231 cells assessed as ratio of beta-catenin to beta-actin level at 5 uM by Western blot analysis (reference value: 1); format: functional
MCF-10A = assay: Induction of apoptosis in human MCF10A cells assessed as ratio of cleaved caspase-8 to beta-actin level at 5 uM by western blot analysis (reference value: 1); format: cell-based
MDA-MB-231 [4] = assay: Induction of apoptosis in human MDA-MB-231 cells assessed as ratio of cleaved caspase-8 to beta-actin level at 5 uM by western blot analysis (reference value: 1); format: functional
BT-549 [5] = assay: Induction of apoptosis in human BT549 cells assessed as ratio of cleaved caspase-8 to beta-actin level at 5 uM by western blot analysis (reference value: 1); format: functional
BT-549 [6] = assay: Induction of apoptosis in nuclear fractions of human BT549 cells assessed as ratio of PARP to beta-actin level at 5 uM by western blot analysis (reference value: 1); format: functional
BT-549 [7] = assay: Effect on beta-catenin translocation in nuclear fraction of human BT549 cells assessed as ratio of beta-catenin to beta-actin level at 5 uM by Western blot analysis (reference value: 1); format: functional
BT-549 [8] = assay: Inhibition of mammosphere formation in human BT549 cells assessed as ratio of KLF4 to beta actin level at 5 uM by Western blot analysis (Rvb= 1); format: functional
MDA-MB-231 [9] = assay: Inhibition of mammosphere formation in human MDA-MB-231 cells assessed as ratio of C-Myc to beta actin level at 5 uM by Western blot analysis (Rvb= 1); format: functional; procedure, shortened: as §1
MCF7 [10] = assay: Inhibition of mammosphere formation in human MCF7 cells assessed as ratio of Oct4A to beta actin level at 5 uM by Western blot analysis (Rvb= 1); format: functional; procedure, shortened: as §1
MCF7 [11] = assay: Inhibition of mammosphere formation in human MCF7 cells at 2 uM after 7 days by microscopic method; format: functional, cell-based
Procedure, shortened: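 MCF-7 cells were grown under mammosphere-forming conditions with compound. Spheres 60 μm or larger were counted for quantitation.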

MDA-MB-231 [12] = assay: Cytotoxicity against human MDA-MB-231 cells assessed as reduction in cell viability by MTT assay; format: functional, cell-based

## C=C(c1ccc(C(=O)NCCN2CCCC2)cc1)c1cc2c(cc1C)C(C)(C)CCC2(C)C
MCF7 [1]
  Ratio: 0.4
BT-549 [2]
  Ratio: 2.4
MDA-MB-231 [3]
  Ratio: 0.4
MCF-10A
  Ratio: 1
MDA-MB-231 [4]
  Ratio: 3.7
BT-549 [5]
  Ratio: 1
BT-549 [6]
  Ratio: 0.9
BT-549 [7]
  Ratio: 0.5
BT-549 [8]
  Ratio: 0.8
MDA-MB-231 [9]
  Ratio: 1.1
MCF7 [10]
  Ratio: 1.1
MCF7 [11]
  inhibition: Active
MDA-MB-231 [12]
  EC50: < 10 µM
